Source: PubChem
The full list was thinned out, with hits kept by preference.
HUVEC inhibit – inhibitors of human endothelial cell proliferation; viability, % at 10 µM (by protocol); HUVEC proliferation, CellTiter-Glo luminescence, 72 h; active compounds read low; hit rate 1.1% among 86,000;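 active = viability at or below 30%; inactive = viability above 30%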;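 also: 100% = median luminescence of DMSO-only cell control wells on each plate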
bCat KO growth – beta-catenin-lacking colon tumor cell growth suppression; HCT116 beta-catenin knockout viability, CellTiter-Glo, 60 h; active compounds read low; viability, % at 10 µM; hit rate 1.5% among 140,000;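 active = viability at or under a set limit, the compound median less 4 SD, cut at about 6% in these data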;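 also: 0% = Hyamine 1622 control at 20 µM and 100% = untreated cell control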
PTEN del growth – growth suppressors of cells with PTEN tumor suppressor deletion; HCT116 PTEN-null viability, CellTiter-Glo, 60 h; active compounds read low; viability, % at 10 µM; AID 827; hit rate 1.2% among 140,000;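 active = viability at or below a set limit, 4 SD under the median of all tested compounds, cut at about 3.7% in these data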;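 also: PTEN knockout HCT116 line with beta catenin targeted HCT116 as companion control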
H69AR growth 86K – blocks growth of human H69AR lung tumor cells. AID 598. viability, % at 10 µM. hit rate 6% among 85,000. H69AR lung tumor viability, ATP luminescence, 72 h; active compounds read low;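 active = viability at or below 40%; inactive = viability above 40%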;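 also: multidrug resistant small cell line overexpressing MRP-1 efflux transporter; 100% = mean luminescence of untreated control wells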
Pyk2 oligo antag – antagonists of human Pyk2 oligomerization; hit rate 0.83% among 99,000; z-score (the deposit names both 25 µM and 10 µM); Q14289; Q293 cells, Pyk2 FERM NanoBiT luminescence; active compounds read low;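 active = Z-score of -3 or lower, scaled per plate to the spread of control and sample wells; inactive = z-score above -3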;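 also: negative z-score means lost luminescence so less FERM oligomerization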
Target sequence (Q14289 whole entry, looked up): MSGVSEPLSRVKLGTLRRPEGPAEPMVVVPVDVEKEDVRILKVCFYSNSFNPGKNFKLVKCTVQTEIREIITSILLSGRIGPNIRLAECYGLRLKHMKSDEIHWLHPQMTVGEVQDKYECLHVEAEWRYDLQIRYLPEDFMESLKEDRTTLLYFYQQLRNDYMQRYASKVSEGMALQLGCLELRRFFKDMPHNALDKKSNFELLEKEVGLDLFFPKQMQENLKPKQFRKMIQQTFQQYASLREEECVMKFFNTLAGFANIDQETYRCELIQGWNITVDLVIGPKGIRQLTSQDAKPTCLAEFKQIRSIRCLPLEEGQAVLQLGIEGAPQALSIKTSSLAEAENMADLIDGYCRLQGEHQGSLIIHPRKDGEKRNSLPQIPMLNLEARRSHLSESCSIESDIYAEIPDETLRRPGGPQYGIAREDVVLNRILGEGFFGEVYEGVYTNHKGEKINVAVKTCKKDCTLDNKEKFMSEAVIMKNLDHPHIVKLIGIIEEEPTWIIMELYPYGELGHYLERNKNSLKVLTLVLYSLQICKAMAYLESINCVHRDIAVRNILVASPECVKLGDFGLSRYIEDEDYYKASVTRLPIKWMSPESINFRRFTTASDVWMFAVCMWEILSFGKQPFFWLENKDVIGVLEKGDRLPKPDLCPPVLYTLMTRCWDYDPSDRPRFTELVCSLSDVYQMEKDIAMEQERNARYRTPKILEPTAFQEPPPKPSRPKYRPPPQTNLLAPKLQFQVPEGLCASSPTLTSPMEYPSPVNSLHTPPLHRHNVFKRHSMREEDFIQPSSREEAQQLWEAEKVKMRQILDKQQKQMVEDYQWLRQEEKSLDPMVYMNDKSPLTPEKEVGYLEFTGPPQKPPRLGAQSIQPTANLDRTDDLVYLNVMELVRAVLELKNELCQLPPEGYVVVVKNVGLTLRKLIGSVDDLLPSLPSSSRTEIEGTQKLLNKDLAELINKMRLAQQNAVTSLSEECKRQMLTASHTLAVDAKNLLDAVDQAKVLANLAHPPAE
Fibroblast inh – blocks proliferation of human lung fibroblasts; LL 47 human lung fibroblast viability, ATP luminescence; active compounds read low; viability, % at 10 µM; hit rate 1.1% among 85,000; AID 719;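 active = viability at or below 50% in the single dose screen; inactive = viability above 50%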;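 also: compound exposure lasted 72 h before the ATP readout; 100% = median luminescence of untreated cell-only wells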
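Assay system: human lung fibroblast line LL 47, low passage. Input: 1,150 fibroblasts seeded per well. Times: overnight cell rest, 72 h compound treatment at 37 °C. Evaluation: % viability of median cell-only signal. Technique: luminescent ATP detection, CellTiter-Glo. Control set: cell-only wells, no compound.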
Active calls of the source: *; nt = no result given.

SMILES	HUVEC inhibit	bCat KO growth	PTEN del growth	H69AR growth 86K	Pyk2 oligo antag	Fibroblast inh
Cc1onc(-c2ccccc2)c1C(=O)NC(=S)Nc1sc2c(c1C#N)CCCC2	nt	93.3	97.7	nt	nt	nt
CS(=O)(=O)c1ccc(Cl)c(NC(=O)c2ccc3ccccc3c2)c1	nt	95.3	91.8	nt	-0.18	nt
CCCN(CCC)S(=O)(=O)c1ccc(C(=O)Nc2nnc(-c3cccc(OC)c3)o2)cc1	1.7*	10.0	10.0	16.1*	nt	12.2*
C=CCn1c(SCC(=O)Nc2ccc(NC(=O)c3ccco3)c(OC)c2)nnc1-c1ccncc1	91.0	97.1	93.0	96.8	-0.1	97.0
COc1ccc(-c2nnn(CC(=O)Nc3sc4c(c3C#N)CCCC4)n2)cc1	107.8	90.7	93.0	6.8*	1.56	108.3
CCc1nc(SCC(=O)Nc2ccc3c(c2)OCCO3)c2oc3ccccc3c2n1	19.6*	50.0	57.8	0.9*	-0.16	93.7
CCN(Cc1ccccc1)S(=O)(=O)c1ccc(S(=O)(=O)N(Cc2ccccn2)Cc2ccco2)cc1	70.5	72.7	65.7	22.1*	0.93	102.4
CCOC(=O)c1c(NC(C)=O)sc2c1CCC(C=O)=C2Sc1ccccc1	31.8	21.1	nt	4.6*	-3.51*	17.8*
Cc1ccc(C)c(/C=C/C(=O)c2ccccc(=O)c2O)c1	nt	11.8	8.2	nt	-0.15	nt
Cc1cc(C(=O)N/N=C/c2ccc(Cl)c([N+](=O)[O-])c2)c(C)n1-c1ccc(F)cc1	nt	3.1*	2.5*	nt	nt	nt
c1ccc(-c2nc3cc4ccccc4cc3[nH]2)nc1	54.5	39.6	39.9	16.2*	0.33	52.4
CN1CCN(CCCNc2nc3ccccc3c3nc(-c4ccccc4)nn23)CC1	69.5	nt	nt	27.9*	nt	66.9
CCOc1cc(-c2noc(-c3ccncc3)n2)cc(Br)c1OC	64.8	89.0	84.6	20.3*	0.85	109.2
CCOc1ccc(N(CC(=O)NC2CCCC2)C(=O)CCC(=O)Nc2ccccn2)cc1	99.1	88.7	95.0	100.5	-0.69	96.0
CCc1cccc(CC)c1NC(=S)NCCc1c(C)[nH]c2ccc(C)cc12	nt	6.3	2.6*	nt	nt	nt
COc1ccc(N2CCN(C(CNC(=O)OCc3ccccc3)c3ccco3)CC2)cc1 (stereo unspecified)	nt	59.1	67.0	nt	nt	nt
CCc1nnc(NC(=O)c2ccc(S(=O)(=O)N(CCOC)CCOC)cc2)o1	97.9	99.2	95.5	66.0	0.09	97.5
Cc1ccc(C)c(Cn2c(=O)n(CCC(=O)NCc3ccco3)c(=O)c3ccccc32)c1	48.4	63.0	57.9	51.8	-0.4	76.3
CC1CCCN(c2oc(-c3cccc4ccccc34)nc2C#N)C1 (stereo unspecified)	96.0	89.2	95.0	95.0	0.44	47.1*
CN(C)S(=O)(=O)c1cccc(NC(=O)COC(=O)c2cccc(S(=O)(=O)N3CCc4ccccc4C3)c2)c1	nt	0.7*	0.2*	nt	nt	nt
O=C(Cc1ccccc1)NCC(=O)OCC(=O)c1cccs1	nt	84.9	91.5	nt	-0.16	nt
Cc1ccc2[nH]c(=O)c(CN(Cc3cccnc3)C(=O)c3ccncc3)cc2c1	62.2	46.5	46.5	28.3*	0.57	88.4
COc1cc(C(=O)N2CCCc3ccccc32)cc(OC)c1OC	88.7	39.5	36.4	25.0*	-0.09	111.8
O=C1CCC/C(=N/NC(=O)C2CCN(S(=O)(=O)c3cccs3)CC2)C1	nt	83.5	96.7	nt	nt	nt
CCOC(=O)c1ccc(N2C(=O)c3n[nH]c(C)c3C2c2ccccn2)cc1 (stereo unspecified)	97.9	104.9	90.2	90.0	nt	91.8
SMILES	HUVEC inhibit	bCat KO growth	PTEN del growth	H69AR growth 86K	Pyk2 oligo antag	Fibroblast inh
O=C(c1cc(-c2ccncc2)nc2ccccc12)N1CCN(S(=O)(=O)/C=C/c2ccccc2)CC1	86.6	68.5	66.9	42.6	-1.08	95.8
COc1ccc(C(=O)NC(=O)Nc2cc(C)ccn2)cc1	65.2	49.1	56.8	39.8*	-0.35	85.6
O=C(c1ccccc1)c1nn(-c2ccccc2)c(=O)cc1C(F)(F)F	nt	17.2	13.8	nt	-0.8	nt
COc1ccccc1C(c1nnnn1CCc1ccccc1)N1CCN(c2ccccc2)CC1 (stereo unspecified)	113.0	77.2	68.1	77.2	-2.04	92.7
O=C(Nc1ccccc1)c1ccc(S(=O)(=O)N2CCCCC2)cc1	nt	87.0	96.3	nt	nt	nt
CCNC(=O)CCn1nc(-c2ccc(Cl)cc2)c2ccccc2c1=O	78.6	65.5	58.8	68.7	1.51	90.7
COc1ccc(S(=O)(=O)Nc2ccc3ccccc3c2)cc1C	57.9	9.8	27.6	41.2	-3.23*	84.3
Cc1c(Cl)cccc1NC(=S)NNc1ncc(C(F)(F)F)cc1Cl	50.4	68.8	68.3	16.2*	-1.11	96.1
